Tested on: platelets, SFLLRN actin polymerization, FITC-phalloidin flow
Assay: inhibition of SFLLRN-induced platelet actin polymerization, late-stage follow-up, selectivity assay for platelet granule secretion inhibitor project, cell-based, FITC-phalloidin flow cytometry, repeated runs (AID 2657)
Details: at 10 µM; stronger effect = higher value
Procedure, shortened: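 Test system: Gel-filtered platelets | Also added: SFLLRN agonist peptide at 5 µM, or no agonist | Dosing: 10 µM compound, single dose | Times: Compound 20 min then SFLLRN 15 min, both 37 °C | Detection: Flow cytometry of fixed, permeabilized platelets stained with FITC-phalloidin | Controls: DMSO-only wells at 0.3% as neutral control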

| SMILES | inhibition [%] |
| --- | --- |
| C/C(=N/NC(=O)C1CCCC1)c1ccc(NC(=O)C(F)(F)F)cc1 | 73.5 |
| Cc1ccc(-n2c(N)c(C#N)c(-c3ccccc3)c(C#N)c2=O)cc1 | 99 |
